pIC50: −log10 of the molar value.
Tests used:
[1] = tested on: Human Red Blood Cell (HRBC) membrane; assay: HRBC membrane stabilization method; type: cell-based
In short: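 Human red blood cell membrane stabilization assay, run in quadruplicate with diclofenac as reference. Hemolysis in distilled water was taken as 100%. Protection was calculated as % inhibition of hemolysis = 100 × (OD control − OD sample)/OD control.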

[2] = tested on: MCF-7 (human breast cancer); assay: Anticancer MTT assay, breast cancer cells; type: cell-based
In short: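 MCF-7 cells grown in DMEM with 10% FBS, penicillin and streptomycin at 37°C in 5% CO₂. About 5000 cells/well were exposed to test compound at 50-500 µg/mL (1 mg/ml DMSO working solution, 0.45-micron filtered) for 24, 48 or 72 h. MTT was added for 2 h, then lysis buffer for 4 h, and A570 was read. Viability = mean OD/control OD × 100.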

pIC50 ([1]; Homo sapiens, Erythrocyte, read-out: HRBC membrane protection IC50) | Compound | HRBC membrane average protection ([1]; n=4) [%] | Relative percentage activity (anticancer) [2] [%]
6.82 | O=C(O)Cc1ccccc1Nc1c(Cl)cccc1Cl [Diclofenac] | 82.15 | 
 | COc1cccc2c1C(=O)c1c(O)c3c(c(O)c1C2=O)C[C@@](O)(C(=O)CO)C[C@@H]3O[C@H]1C[C@H](N)[C@H](O)[C@H](C)O1 [Doxorubicin] |  | 89.47 ± 2.87
